Measurements from ChEMBL document CHEMBL1128252, “Synthesis and anti-HIV-1 activity of 4,5,6,7-tetrahydro-5-methylimidazo [4,5,1-jk][1,4]benzodiazepin-2(1H)-one (TIBO) derivatives. 3” (J Med Chem, 1995).

Tests used:
[1] = tested on: Human immunodeficiency virus 1; experiment: (§1) Effective concentration required to achieve 50% protection of MT-4 cells against the cytopathic effect of HIV-1.; type: functional, organism-based; settings: Human immunodeficiency virus 1, MT4
In short: (§2)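 MT-4 cells infected with HIV-1 and incubated with a range of compound concentrations. Viable cells were counted 5 days post-infection by MTT staining. IC50 is the concentration protecting 50% of cells from virus-induced cytopathic effect. Values are means over n assays, where n varies per compound.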

MT4 [2] = experiment: Effective concentration of compound required to achieve 50% protection of MT-4 cells against the cytopathic effect of HIV-1 number of experiments = 24; type: functional, cell-based; settings: Homo sapiens; in short: as §2
[3] = tested on: Human immunodeficiency virus 1; experiment: as §1; type: functional, organism-based, MT4; in short: as §2
MT4 [4] = experiment: Effective concentration of compound required to achieve 50% protection of MT-4 cells against the cytopathic effect of HIV-1 number of experiments = 4; type: functional, cell-based; settings: Homo sapiens; in short: as §2
MT4 [5] = experiment: Effective concentration of compound required to achieve 50% protection of MT-4 cells against the cytopathic effect of HIV-1 number of experiments = 20; type: functional, cell-based; settings: Homo sapiens; in short: as §2
MT4 [6] = experiment: Effective concentration of compound required to achieve 50% protection of MT-4 cells against the cytopathic effect of HIV-1 number of experiments = 6; type: functional, cell-based; settings: Homo sapiens; in short: as §2
MT4 [7] = experiment: Effective concentration of compound required to achieve 50% protection of MT-4 cells against the cytopathic effect of HIV-1 number of experiments = 8; type: functional, cell-based; settings: Homo sapiens; in short: as §2
MT4 [8] = experiment: Effective concentration of compound required to achieve 50% protection of MT-4 cells against the cytopathic effect of HIV-1 number of experiments = 53; type: functional, cell-based; settings: Homo sapiens; in short: as §2
[9] = Human immunodeficiency virus 1, MT4

Structure (SMILES) | IC50 [1] | also measured
C=C(C)CN1Cc2cccc3nc(O)n(c23)C(c2ccccc2)C1 (stereo not drawn) | > 250 µM | –
CC(C)=CCN1[C@@H](C)Cn2c(=O)[nH]c3cc(Cl)cc(c32)[C@@H]1C | > 5 µM | –
CC(C)C1Cn2c(O)nc3cccc(c32)CN1 (stereo not drawn) | > 250 µM | –
CCCN1CCn2c(=O)[nH]c3cccc(c32)C1C (stereo not drawn) | > 83 µM | –
Sc1nc2cc(Cl)cc3c2n1CCN1CCCC31 (stereo not drawn) | > 2 µM | –
CC(C)=CCN1Cc2cccc3nc(O)n(c23)C(C)C1C (stereo not drawn) | 56.7 µM | –
CCCN1Cc2cccc3[nH]c(=O)n(c23)C(C(C)C)C1 (stereo not drawn) | 73.3 µM | –
C=C(C)CN1Cc2cccc3[nH]c(=O)n(c23)CC1C (stereo not drawn) | – | IC50 (MT4 [2]): 34.7 µM
CC(C)C1CNCc2cccc3nc(O)n1c23 (stereo not drawn) | – | IC50 [3, 9]: > 250 µM
C[C@@H]1Cn2c(S)nc3cc(Cl)cc(c32)CN1CC1CC1 | 0.034 µM | –
CC(C)=CCN1CCn2c(=S)[nH]c3cc(Cl)cc(c32)C1C (stereo not drawn) | 0.023 µM | –
CC(C)=CCN1CCn2c(=O)[nH]c3cc(Cl)cc(c32)C1C (stereo not drawn) | 0.16 µM | –
O=C1CCC2c3cc(Cl)cc4nc(S)n(c34)CCN12 (stereo not drawn) | – | IC50 [3, 9]: > 250 µM
CC(C)[C@H]1Cn2c(O)nc3cccc(c32)CN1 | – | IC50 [3, 9]: > 250 µM
CCC1Cn2c(O)nc3cccc(c32)CN1 (stereo not drawn) | > 250 µM | –
Oc1nc2cccc3c2n1CC(c1ccccc1)NC3 (stereo not drawn) | > 250 µM | –
CC(C)[C@H]1Cn2c(O)nc3cc(Cl)cc(c32)CN1 | > 10 µM | –
CC(C)=CCN1Cc2cccc3[nH]c(=S)n(c23)C(C)C1C (stereo not drawn) | 14.3 µM | IC50 [3, 9]: 2.22 µM
C=C(C)CN1Cc2cccc3[nH]c(=O)n(c23)C(CCC)C1 (stereo not drawn) | – | IC50 [3, 9]: 48.1 µM
CCCN1C(=O)c2cccc3nc(O)n(c23)CC1C (stereo not drawn) | – | IC50 (MT4 [4]): > 250 µM
CC(C)=CCN1Cc2cc(Cl)cc3nc(O)n(c23)C[C@@H]1C(C)C | > 10 µM | –
S=c1[nH]c2cccc3c2n1-c1ccccc1N(CC1CC1)C3 | – | IC50 [3, 9]: > 10 µM
CCCC1CN(CCC)Cc2cccc3[nH]c(=O)n1c23 (stereo not drawn) | – | IC50 [3, 9]: > 180 µM
CC(C)=CCN1Cc2cccc3nc(S)n(c23)C[C@@H]1C(C)C | > 10 µM | –
CC(C)=CCN1CCn2c(S)nc3cccc(c32)C1c1ccccc1 (stereo not drawn) | > 2 µM | –
C=C(C)CN1Cc2cccc3nc(O)n(c23)CC1CCC (stereo not drawn) | – | IC50 [3, 9]: > 10 µM

Structure (SMILES) | IC50 [1] | also measured
CC(C)=CCN1CCn2c(=O)[nH]c3cccc(c32)C1C (stereo not drawn) | – | IC50 [3, 9]: 12.1 µM
CC(C)=CCN1Cc2cccc3nc(O)n(c23)C[C@@H]1C(C)C | > 10 µM | –
CC(C)=CCN1[C@H](C)Cn2c(=O)[nH]c3cc(Cl)cc(c32)[C@H]1C | 0.23 µM | –
CC(C)=CCN1CCn2c(=S)[nH]c3cc(Cl)cc(c32)C1 | 0.16 µM | –
CC(C)=CCN1Cc2c(Cl)ccc3nc(S)n(c23)C[C@H]1C | – | IC50 (MT4 [5]): 0.005 µM
C[C@@H]1CN(CC2CC2)Cc2cc(Cl)cc3[nH]c(=S)n1c23 | – | IC50 (MT4 [6]): 2.18 µM
CC1NCCn2c(O)nc3cccc1c32 (stereo not drawn) | > 250 µM | –
C/C=C1/CC2Cn3c(S)nc4cc(Cl)cc(c43)CN2C1 (stereo not drawn) | 3.76 µM | –
CCCN1Cc2cccc3nc(O)n(c23)C(c2ccccc2)C1 (stereo not drawn) | > 250 µM | –
Oc1nc2cccc3c2n1CC1CCCN1C3 (stereo not drawn) | > 250 µM | –
CC(C)=CCN1Cc2cc(Cl)cc3nc(S)n(c23)C[C@H]1C(C)C | > 10 µM | –
CCCN1Cc2cccc3nc(O)n(c23)CC1=O | – | IC50 [3, 9]: > 250 µM
O=C1Nc2ccccc2-n2c(S)nc3cccc1c32 | > 250 µM | –
CC(C)=CCN1[C@@H](C)Cn2c(S)nc3cc(Cl)cc(c32)[C@@H]1C | > 10 µM | –
S=c1[nH]c2cc(Cl)cc3c2n1CCN1CCCCC31 (stereo not drawn) | > 2 µM | –
C=C(C)CN1Cc2cccc3[nH]c(=O)n(c23)C(C(C)C)C1 (stereo not drawn) | – | IC50 [3, 9]: 12.6 µM
Oc1nc2cccc3c2n1CC1CCCCN1C3 (stereo not drawn) | – | IC50 (MT4 [7]): > 250 µM
C=C(C)CN1Cc2cccc3nc(O)n(c23)C[C@@H]1C(C)C | > 10 µM | –
Oc1nc2cccc3c2n1C(c1ccccc1)CNC3 (stereo not drawn) | > 250 µM | –
CC(C)=CCN1Cc2cc(Cl)cc3nc(S)n(c23)C[C@H]1C | – | IC50 (MT4 [8]): 0.043 µM
C=C(C)CN1Cc2cc(Cl)cc3[nH]c(=S)n(c23)[C@@H](C)C1 | 0.67 µM | –
CC(C)=CCN1CC(C)n2c(S)nc3cccc(c32)C1C (stereo in doubt; 1bh) | – | IC50 ([3]; mt4): > 10 µM
C=C(C)CN1Cc2cccc3[nH]c(=O)n(c23)CC1CC (stereo not drawn) | – | IC50 (MT4 [4]): > 50 µM
C[C@@H]1Cn2c(O)nc3cc(Cl)cc(c32)CN1 | – | IC50 [3, 9]: > 250 µM
CC(C)=CCN1Cc2cc(Cl)cc3[nH]c(=O)n(c23)C[C@H]1C | – | IC50 [3, 9]: 0.18 µM
CC(C)=CCN1CCn2c(O)nc3cc(Cl)cc(c32)C1CC(C)C (stereo not drawn) | > 2 µM | –

Structure (SMILES) | IC50 [1] | also measured
CC(C)=CCN1CCn2c(=S)[nH]c3cccc(c32)C1C (stereo not drawn) | 0.078 µM | –
CC(C)=CCN1[C@H](C)Cn2c(=S)[nH]c3cc(Cl)cc(c32)[C@H]1C | 0.48 µM | –
CC1CNCc2cccc3nc(O)n1c23 (stereo not drawn) | > 250 µM | –
C=C(C)CN1Cc2cccc3nc(O)n(c23)CC1c1ccccc1 (stereo not drawn) | > 10 µM | –
CCCN1Cc2cc(Cl)cc3[nH]c(=S)n(c23)C(=O)C1C (stereo not drawn) | > 50 µM | –
C=C(C)CN1Cc2cccc3[nH]c(=O)n(c23)C(C)C1 (stereo not drawn) | 32.1 µM | –
CC(C)=CCN1C(C)Cn2c(=S)[nH]c3cccc(c32)C1C (stereo not drawn) | 1.15 µM | IC50 (MT4 [7]): 0.042 µM
CC1(C)Cn2c(O)nc3cccc(c32)CN1 | > 250 µM | –
C=C1CC2Cn3c(S)nc4cc(Cl)cc(c43)CN2C1 (stereo not drawn) | > 10 µM | –
CCCN1CCn2c(=S)[nH]c3cccc(c32)C1C (stereo not drawn) | 2.43 µM | –
C[C@@H]1Cn2c(S)nc3cccc(c32)CN1CC1CC1 | 0.06 µM | –
CC(C)=CCN1CCn2c(=O)[nH]c3ccc(Cl)c(c32)C1C (stereo not drawn) | – | IC50 [3, 9]: 0.145 µM
CC(C)=CCN1CCn2c(S)nc3cc(Cl)c4c(c32)C1CC4 (stereo not drawn) | > 2 µM | –
CC1Cn2c(O)nc3cccc(c32)CN1 (stereo not drawn) | > 250 µM | –
C=C(C)CN1Cc2cccc3[nH]c(=O)n(c23)CC1(C)C | 23.1 µM | –
CCCC1CNCc2cccc3nc(O)n1c23 (stereo not drawn) | – | IC50 [3, 9]: > 250 µM
C=C(C)CN1Cc2cccc3nc(S)n(c23)C[C@H]1C | 0.026 µM | –
CC(C)=CCN1Cc2cccc3nc(O)n(c23)C[C@H]1C | – | IC50 (MT4 [7]): 3.32 µM
CC(C)=CCN1CCn2c(S)nc3cc(Cl)cc(c32)C1CC(C)C (stereo not drawn) | > 2 µM | –
CCCC1Cn2c(O)nc3cccc(c32)CN1 (stereo not drawn) | – | IC50 [3, 9]: > 250 µM
CC1C(C)n2c(S)nc3cccc(c32)CN1CC1CC1 (stereo not drawn) | 13.4 µM | –
CC(C)=CCN1CCn2c(=S)[nH]c3ccc(Cl)c(c32)C1 | – | IC50 [3, 9]: 0.046 µM
CC(C)=CCN1CC(C)n2c(S)nc3cccc(c32)C1C (stereo in doubt; 1bg) | – | IC50 ([3]; mt4): 25.8 µM
CC(C)=CCN1CCn2c(=S)[nH]c3ccc(Cl)c(c32)C1C (stereo not drawn) | – | IC50 [3, 9]: 0.012 µM
